{"source": "ChEMBL document CHEMBL4622886", "about": "“Leucinostatins from Ophiocordyceps spp. and Purpureocillium spp. Demonstrate Selective Antiproliferative Effects in Cells Representing the Luminal Androgen Receptor Subtype of Triple Negative Breast Cancer” (2020)", "key": {"mTORC1 (Homo sapiens) [1]": {"target": "T1, mTORC1 (Homo sapiens) (UniProt P42345+Q8N122+Q9BVC4)", "T1 sequence (Q8N122 whole entry, looked up, other chains not shown)": "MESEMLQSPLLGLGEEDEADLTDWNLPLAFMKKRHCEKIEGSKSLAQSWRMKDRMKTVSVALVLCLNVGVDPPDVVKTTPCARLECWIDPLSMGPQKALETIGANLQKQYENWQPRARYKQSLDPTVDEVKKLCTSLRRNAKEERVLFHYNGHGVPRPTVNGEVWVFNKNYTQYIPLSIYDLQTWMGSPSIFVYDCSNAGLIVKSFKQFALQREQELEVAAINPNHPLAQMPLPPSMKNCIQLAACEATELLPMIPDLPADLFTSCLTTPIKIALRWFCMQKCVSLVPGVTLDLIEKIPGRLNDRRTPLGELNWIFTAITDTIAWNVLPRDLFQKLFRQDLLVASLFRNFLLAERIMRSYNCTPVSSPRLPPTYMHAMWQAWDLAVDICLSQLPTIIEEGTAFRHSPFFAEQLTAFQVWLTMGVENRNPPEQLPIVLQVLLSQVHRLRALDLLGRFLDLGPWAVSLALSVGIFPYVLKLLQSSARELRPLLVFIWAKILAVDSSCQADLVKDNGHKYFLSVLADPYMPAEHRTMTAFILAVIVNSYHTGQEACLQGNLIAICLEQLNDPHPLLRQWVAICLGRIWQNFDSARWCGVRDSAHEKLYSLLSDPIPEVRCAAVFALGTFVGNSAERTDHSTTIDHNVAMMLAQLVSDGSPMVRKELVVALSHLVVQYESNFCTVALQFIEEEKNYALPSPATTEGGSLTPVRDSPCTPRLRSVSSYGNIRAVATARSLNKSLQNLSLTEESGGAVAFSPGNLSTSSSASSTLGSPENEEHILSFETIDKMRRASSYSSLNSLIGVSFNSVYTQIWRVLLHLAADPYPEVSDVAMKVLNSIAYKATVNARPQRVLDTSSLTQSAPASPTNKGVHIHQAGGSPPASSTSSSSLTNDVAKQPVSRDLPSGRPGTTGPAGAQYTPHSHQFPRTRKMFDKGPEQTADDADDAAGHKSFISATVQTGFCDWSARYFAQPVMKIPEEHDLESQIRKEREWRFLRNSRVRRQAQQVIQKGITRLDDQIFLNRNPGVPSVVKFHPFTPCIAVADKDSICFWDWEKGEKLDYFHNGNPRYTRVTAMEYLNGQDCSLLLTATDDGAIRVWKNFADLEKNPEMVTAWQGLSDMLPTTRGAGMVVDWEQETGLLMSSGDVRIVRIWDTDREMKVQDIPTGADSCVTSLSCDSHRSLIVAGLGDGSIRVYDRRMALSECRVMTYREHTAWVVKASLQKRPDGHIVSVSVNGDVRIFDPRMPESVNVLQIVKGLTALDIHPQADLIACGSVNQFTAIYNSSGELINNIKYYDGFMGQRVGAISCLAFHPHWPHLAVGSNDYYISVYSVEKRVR", "T1 sequence (Q9BVC4 whole entry, looked up, other chains not shown)": "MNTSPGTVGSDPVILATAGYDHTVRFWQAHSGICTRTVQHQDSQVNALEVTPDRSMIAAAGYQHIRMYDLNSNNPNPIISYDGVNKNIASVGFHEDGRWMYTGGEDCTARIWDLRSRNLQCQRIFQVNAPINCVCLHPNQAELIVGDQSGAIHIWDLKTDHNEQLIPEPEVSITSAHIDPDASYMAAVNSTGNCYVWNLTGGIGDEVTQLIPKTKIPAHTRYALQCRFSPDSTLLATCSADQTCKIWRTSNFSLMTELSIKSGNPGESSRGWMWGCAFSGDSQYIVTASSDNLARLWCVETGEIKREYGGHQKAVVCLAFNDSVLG", "assay": "Inhibition of mTORC1 signalling in human MDA-MB-453 cells assessed as reduction in RPS6 phosphorylation at S235/236 residue at 100 nM measured at 6 hrs by immunoblot analysis relative to control", "format": "cell-based", "how_it_was_run": "(§1)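 Cells were exposed to 100 nM compound or DMSO for 2, 6 or 18 h, then scraped and lysed with PMSF, Na3VO4 and protease inhibitors. Lysate (10 μg protein) ran on 10% Bis-Tris SDS-PAGE and went to PVDF. Blots were probed 1:1000 for phospho and total AKT (S473), S6K (T389), RPS6 (S235/236) and 4E-BP1 (T37/46), plus GAPDH. IRDye secondaries; infrared imaging; two independent experiments.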"}, "mTORC1 (Homo sapiens) [2]": {"target": "T1, mTORC1 (Homo sapiens)", "assay": "Inhibition of mTORC1 signalling in human MDA-MB-231 cells assessed as reduction in 4E-BP1 phosphorylation at T37/46 residue at 100 nM measured after 2 hrs by immunoblot analysis", "format": "cell-based", "how_it_was_run": "as §1"}, "mTORC1 (Homo sapiens) [3]": {"target": "T1, mTORC1 (Homo sapiens)", "assay": "Inhibition of mTORC1 signalling in human MDA-MB-231 cells assessed as induction of AKT phosphorylation at S473 residue at 100 nM measured within 18 hrs by immunoblot analysis relative to control", "format": "cell-based", "how_it_was_run": "as §1"}, "HCC1937 [4]": {"system": "HCC1937", "assay": "Antiproliferative activity against human HCC1937 cells up to 100 nM incubated for 48 hrs by sulforhodamine B assay", "format": "functional, cell-based", "how_it_was_run": "(§2)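 Cells (RPMI-1640 with 5% FBS, 0.5% gentamicin; used within 4 months of thaw) were seeded at set densities, allowed to adhere, then treated 48 h with compound or DMSO vehicle. Cells were fixed and SRB-stained, with absorbance read at 560 nm. GI50 vs vehicle was taken by non-linear regression; three independent experiments, each in triplicate.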"}, "MDA-MB-231 [5]": {"system": "MDA-MB-231", "assay": "Antiproliferative activity against human MDA-MB-231 cells up to 100 nM incubated for 48 hrs by sulforhodamine B assay", "format": "functional, cell-based", "how_it_was_run": "(§3)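 IMEM with 5% FBS and 0.3% gentamicin; cells used within 4 months of thaw. After seeding at set densities and adhering, cells got compound or DMSO vehicle for 48 h, then were fixed and SRB-stained, with A560 read. GI50 (50% proliferation inhibition vs vehicle) came from non-linear regression of concentration-response curves; three independent experiments, each in triplicate.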"}, "BT-549 [6]": {"system": "BT-549", "assay": "Antiproliferative activity against human BT549 cells up to 100 nM incubated for 48 hrs by sulforhodamine B assay", "format": "functional, cell-based", "how_it_was_run": "as §2"}, "MDA-MB-453 [7]": {"system": "MDA-MB-453", "assay": "Antiproliferative activity against human MDA-MB-453 cells at 1 to 100 nM incubated for 48 hrs by sulforhodamine B assay", "format": "functional, cell-based", "how_it_was_run": "as §3"}, "SUM185PE [8]": {"system": "SUM185PE", "assay": "Antiproliferative activity against human SUM185PE cells at 1 to 100 nM incubated for 48 hrs by sulforhodamine B assay", "format": "functional, cell-based", "how_it_was_run": "as §3"}, "MDA-MB-453 [9]": {"system": "MDA-MB-453", "assay": "Antiproliferative activity against human MDA-MB-453 cells at 0.01 to 100 nM incubated for 48 hrs by sulforhodamine B assay", "format": "functional, cell-based", "how_it_was_run": "as §3"}, "HCC1937 [10]": {"system": "HCC1937", "assay": "Antiproliferative activity against human HCC1937 cells at >1 uM incubated for 48 hrs by sulforhodamine B assay", "format": "functional, cell-based", "how_it_was_run": "as §2"}, "BT-549 [11]": {"system": "BT-549", "assay": "Antiproliferative activity against human BT549 cells at >1 uM incubated for 48 hrs by sulforhodamine B assay", "format": "functional, cell-based", "how_it_was_run": "as §2"}, "mTORC1 (Homo sapiens) [12]": {"target": "T1, mTORC1 (Homo sapiens)", "assay": "Inhibition of mTORC1 signalling in human MDA-MB-453 cells assessed as reduction in 4E-BP1 phosphorylation at T37/46 residue at 100 nM measured after 2 hrs by immunoblot analysis", "format": "cell-based", "how_it_was_run": "as §1"}, "mTORC1 (Homo sapiens) [13]": {"target": "T1, mTORC1 (Homo sapiens)", "assay": "Inhibition of mTORC1 signalling in human MDA-MB-231 cells assessed as reduction in ribosomal protein S6 kinase phosphorylation at T389 residue at 100 nM measured after 2 to 18 hrs by immunoblot analysis relative to control", "format": "cell-based", "how_it_was_run": "as §1"}, "HCC1806 [14]": {"system": "HCC1806", "assay": "Antiproliferative activity against human HCC1806 cells at >1 uM incubated for 48 hrs by sulforhodamine B assay", "format": "functional, cell-based", "how_it_was_run": "as §2"}, "mTORC1 (Homo sapiens) [15]": {"target": "T1, mTORC1 (Homo sapiens)", "assay": "Inhibition of mTORC1 signalling in human MDA-MB-453 cells assessed as induction of AKT phosphorylation at S473 residue at 100 nM measured within 18 hrs by immunoblot analysis relative to control", "format": "cell-based", "how_it_was_run": "as §1"}, "mTORC1 (Homo sapiens) [16]": {"target": "T1, mTORC1 (Homo sapiens)", "assay": "Inhibition of mTORC1 signalling in human MDA-MB-453 cells assessed as reduction in ribosomal protein S6 kinase phosphorylation at T389 residue at 100 nM measured within 2 hrs by immunoblot analysis relative to control", "format": "cell-based", "how_it_was_run": "as §1"}, "MDA-MB-231 [17]": {"system": "MDA-MB-231", "assay": "Antiproliferative activity against human MDA-MB-231 cells at > 1 uM incubated for 48 hrs by sulforhodamine B assay", "format": "functional, cell-based", "how_it_was_run": "as §3"}, "MDA-MB-453 [18]": {"system": "MDA-MB-453", "assay": "Antiproliferative activity against human MDA-MB-453 cells at > 1 uM incubated for 48 hrs by sulforhodamine B assay", "format": "functional, cell-based", "how_it_was_run": "as §3"}, "SUM185PE [19]": {"system": "SUM185PE", "assay": "Antiproliferative activity against human SUM185PE cells at 0.01 to 100 nM incubated for 48 hrs by sulforhodamine B assay", "format": "functional, cell-based", "how_it_was_run": "as §3"}, "mTORC1 (Homo sapiens) [20]": {"target": "T1, mTORC1 (Homo sapiens)", "assay": "Inhibition of mTORC1 signalling in human MDA-MB-453 cells assessed as reduction in RPS6 phosphorylation at S235/236 residue at 100 nM measured at 2 hrs by immunoblot analysis", "format": "cell-based", "how_it_was_run": "as §1"}, "mTORC1 (Homo sapiens) [21]": {"target": "T1, mTORC1 (Homo sapiens)", "assay": "Inhibition of mTORC1 signalling in human MDA-MB-231 cells assessed as reduction in RPS6 phosphorylation at S235/236 residue at 100 nM measured after 2 to 18 hrs by immunoblot analysis relative to control", "format": "cell-based", "how_it_was_run": "as §1"}, "HCC1806 [22]": {"system": "HCC1806", "assay": "Antiproliferative activity against human HCC1806 cells up to 100 nM incubated for 48 hrs by sulforhodamine B assay", "format": "functional, cell-based", "how_it_was_run": "as §2"}}, "note": "Active and inactive are the calls of the source. The calls are words filed in the database; no cut-off is given here. Numbered stars: 1 amine (or outer) side, 2 acyl side, 3 side chain; on linkers, the order of the positions; unused ones are H or OH. Square brackets hold non-standard residues; d marks the D form. Peptide text beside a SMILES is read from it. * marks the point of attachment. X1 = CCC(=O)C[C@@H](O)C[C@@H](C)C[C@H](N[*:1])C(=O)[*:2]; Hexenoyl(2E,4S-Me) = CC[C@H](C)/C=C/C(=O)*; Leu(3R-OH) = CC(C)[C@@H](O)[C@H](N)C(=O)O; Pro(4S-Me) = C[C@@H]1CN[C@H](C(=O)O)C1; NH((S)CH(CH3)CH2NHMe) = CNC[C@H](C)N*; Aib = CC(C)(N)C(=O)O; βAla = NCCC(=O)O", "data": [{"smiles": "CCC(=O)C[C@@H](O)C[C@@H](C)C[C@H](NC(=O)[C@@H]1C[C@H](C)CN1C(=O)/C=C/[C@@H](C)CC)C(=O)N[C@H](C(=O)NC(C)(C)C(=O)N[C@@H](CC(C)C)C(=O)N[C@@H](CC(C)C)C(=O)NC(C)(C)C(=O)NC(C)(C)C(=O)NCCC(=O)N[C@@H](C)CNC)[C@H](O)C(C)C", "note": "({Hexenoyl(2E,4S-Me)}-[Pro(4S-Me)][X1][Leu(3R-OH)][Aib]LL[Aib][Aib][βAla]-{NH((S)CH(CH3)CH2NHMe)})", "values": [{"measurement": "inhibition", "setting": "mTORC1 (Homo sapiens) [1]", "value": 100, "unit": "%"}, {"measurement": "inhibition", "setting": "mTORC1 (Homo sapiens) [2]", "value": "inactive"}, {"measurement": "inhibition", "setting": "mTORC1 (Homo sapiens) [3]", "value": "inactive"}, {"measurement": "Activity", "setting": "HCC1937 [4]", "value": "inactive"}, {"measurement": "Activity", "setting": "MDA-MB-231 [5]", "value": "inactive"}, {"measurement": "Activity", "setting": "BT-549 [6]", "value": "inactive"}, {"measurement": "Activity", "setting": "MDA-MB-453 [7]", "value": "Active"}, {"measurement": "Activity", "setting": "SUM185PE [8]", "value": "Active"}, {"measurement": "inhibition", "setting": "MDA-MB-453 [9]", "value": "Active"}, {"measurement": "Activity", "setting": "HCC1937 [10]", "value": "Active"}, {"measurement": "Activity", "setting": "BT-549 [11]", "value": "Active"}, {"measurement": "inhibition", "setting": "mTORC1 (Homo sapiens) [12]", "value": "Active"}, {"measurement": "inhibition", "setting": "mTORC1 (Homo sapiens) [13]", "value": "inactive"}, {"measurement": "Activity", "setting": "HCC1806 [14]", "value": "Active"}, {"measurement": "inhibition", "setting": "mTORC1 (Homo sapiens) [15]", "value": "Active"}, {"measurement": "inhibition", "setting": "mTORC1 (Homo sapiens) [16]", "value": 100, "unit": "%"}, {"measurement": "Activity", "setting": "MDA-MB-231 [17]", "value": "Active"}, {"measurement": "Activity", "setting": "MDA-MB-453 [18]", "value": "Active"}, {"measurement": "inhibition", "setting": "SUM185PE [19]", "value": "Active"}, {"measurement": "inhibition", "setting": "mTORC1 (Homo sapiens) [20]", "value": "Active"}, {"measurement": "inhibition", "setting": "mTORC1 (Homo sapiens) [21]", "value": "inactive"}, {"measurement": "Activity", "setting": "HCC1806 [22]", "value": "inactive"}]}]}
